What was measured:
Test in all cases: MIC
Assay type in all cases: cell-based
Conditions in all cases: broth microdilution, 37 °C, 24 h
S. aureus ATCC 29213 = system: S. aureus ATCC 29213
Method in brief: (§1)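 Strains were kept in TSB with 25% glycerol at −70 °C and grown aerobically on nutrient agar at 37 °C for 24 h. For MIC, test compound was diluted twofold (1–256 µg/mL) and ~10^6 cells/mL were added, followed by 37 °C for 24 h. MIC was read visually as 99% growth inhibition, with gentamycin as control. For MBC, non-turbid wells were plated on Mueller–Hinton agar for 24 h at 37 °C; MBC was the lowest concentration giving no colonies.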

A. baumannii ATCC 19606 = system: A. baumannii ATCC 19606
Method in brief: as §1

P. aeruginosa ATCC 27853 = system: P. aeruginosa ATCC 27853
Method in brief: as §1

MIC (S. aureus ATCC 29213): 1 µg/mL
MIC (A. baumannii ATCC 19606): 4 µg/mL
MIC (P. aeruginosa ATCC 27853): 2 µg/mL
Substance: Gentamycin

Reference: article PMC12480717 (Scientific Reports, 2025)
